Measured values gathered from unrelated publications.
Read-out: cell growth or viability

`Cc1ccc(NNc2nc3ccc(Br)cc3c(=O)n2-c2ccccc2)cc1` has an IC50 of 14.8 µM (NIH3T3; MTT; 48 h).
With `CC(=O)Nc1ccc(O)cc1` the IC50 was 65.4 µM (NIH3T3; 96 h).
`CS(=O)(=O)CCNCc1ccc(-c2ccc3ncnc(Nc4ccc(OCc5cccc(F)c5)c(Cl)c4)c3c2)o1` gave an IC50 of 0.122 µM (NCI-H2170; ATP luminescence).
`COc1cc(C(=O)c2nc(-c3ccc4cc[nH]c4c3)c[nH]2)cc(OC)c1OC` gave an IC50 of 0.0202 µM (PC-3; MTS; 72 h).
For `CCCCC(=O)Nc1ccc(-c2cnc3ccn(CCC)c(=O)c3c2)cn1`, the IC50 was over 10 µM (A549; CCK-8; 72 h).
The IC50 of `Cc1cc(Nc2ncnc3ccc(NC4=NC(C)(C)CO4)cc23)ccc1Oc1ccn2ncnc2c1` is reported as 0.088 µM (NCI-H2170; ATP luminescence).
The IC50 of `NNc1nc2c(Cl)cc(Cl)cc2c(=O)n1-c1ccc(F)cc1` is reported as 73.7 µM (NIH3T3; MTT; 48 h).
With `CC(=O)O[C@H]1[C@H](OC(C)=O)[C@@H](Nc2cc3cccnc3c3ncccc23)OC[C@@H]1OC(C)=O` the IC50 was 14 µM (HFF-1; MTT; 48 h, dark).
With `Cc1c(C)c2c(c(C)c1O)CCC(C)(COc1ccc(CC3SC(=O)NC3=O)cc1)O2` (stereo not shown) the IC50 was 37.1 µM (NIH3T3; 96 h).
The IC50 of `CN(C)C(=O)Nc1nc2c(Cl)cc(Cl)cc2c(=O)n1-c1ccccc1` is reported as 38.2 µM (NIH3T3; MTT; 48 h).
`O=C1Nc2ccccc2/C1=N/N=C/c1cccc([N+](=O)[O-])c1` gave an IC50 of 221 µg/mL (HUVEC; MTT; 24 h).
The IC50 of `O[C@@H]1[C@@H](O)[C@H](Nc2cc3cccnc3c3ncccc23)OC[C@H]1O` is reported as 42.8 µM (HFF-1; MTT; 48 h, dark).
The IC50 of `COc1ccccc1/C=N/N=C1\C(=O)Nc2ccccc21` is reported as 235 µg/mL (HUVEC; MTT; 24 h).
`COc1cc(C(=O)c2nc(-c3cccc4[nH]ccc34)c(C)[nH]2)cc(OC)c1OC` has an IC50 of 0.0192 µM (PC-3; MTS; 72 h).
For `C=CCn1c(=O)c2cnc(Nc3ccc(N4CCN(C)CC4)cc3)nc2n1-c1ccc2c(n1)[C@@](O)(CC)CC2`, the IC50 was 0.31 µM (NCI-H1048; ATP luminescence; 72 h).
With `NNc1nc2ccc(Br)cc2c(=O)n1-c1ccc(Cl)cc1` the IC50 was 19.7 µM (NIH3T3; MTT; 48 h).
